Assay results taken from paper PMC4285304 (Journal of Thrombosis and Haemostasis, 2014).
Where two headings read alike, the source gives them in different places.

Experiments:
[1] = tested on: tissue factor-induced thrombin generation in normal human platelet-poor plasma; experiment: Thrombin generation assay; type: biochemical; conditions: for maximal increase in Cmax over baseline / maximal increase in ETP over baseline: absence of rhs-TM, lower concentration range, not significant; for Cmax increase vs. control / ETP increase vs. control: presence of rhs-TM 10 nmol L^−1; for IC50: normal human PPP
In short: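 Citrated blood (3.12%, 1/10 vol) came from unmedicated healthy donors; PPP was prepared at 1000× g for 20 min at room temperature. Individual-donor PPP was spiked with increasing test compound concentrations (3–948 or 3–1090 nmol L−1) or vehicle, with or without rhs-TM (final 10 nmol L−1). TF was 1.67 pmol L−1 and phospholipid 1.33 μmol L−1 (final). After 5 min at 37 °C, FluCa was added. Calibrated thrombogram gave Cmax and ETP; n = 8–12.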

[2] = tested on: thrombin generation in protein C-deficient human plasma; experiment: Thrombin generation assay; type: biochemical; conditions: absence or presence of rhs-TM
In short: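 Lyophilised protein C-deficient human plasma was spiked with increasing test compound concentrations or vehicle, with or without rhs-TM (final 10 nmol L−1). Thrombin generation was triggered with TF 1.67 pmol L−1 and phospholipid 1.33 μmol L−1 (final), incubated 5 min at 37 °C, and started with FluCa (HEPES, CaCl2, fluorogenic substrate). Fluorescence was calibrated per sample; Cmax and ETP were derived; n = 3.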

[3] = tested on: prothrombin fragment 1+2 generation in normal human platelet-poor plasma; experiment: Prothrombin fragment 1+2; type: biochemical; conditions: for F1+2 increase: same concentration range as by the CAT method (melagatran 119–474, dabigatran 136–545 nmol L^−1); for IC50: read-out: F1+2 generation IC50, normal human PPP
[4] = tested on: prothrombin fragment 1+2 generation in protein C-deficient human plasma; experiment: Prothrombin fragment 1+2; type: biochemical; conditions: presence of TM
In short: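 Protein C-deficient human plasma was spiked with test compound (increasing concentrations) or vehicle plus rhs-TM (final 10 nmol L−1), then defibrinated with PefablocFG (final 6 mg mL−1). The CAT-type TF/phospholipid trigger was used, started with Fluo-buffer (HEPES, CaCl2, 5% DMSO, no substrate) and stopped after 12 min with PPACK (final 10 μmol L−1). Samples went into EDTA (final 100 mmol L−1) at 4 °C and were stored at −20 °C. F1+2 was measured by ELISA.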

[5] = tested on: thrombin–antithrombin (TAT) complex; experiment: Tissue factor-induced hypercoagulability in rats: plasma TAT levels; type: in vivo; conditions: rat; for effect on TF-induced increase in TAT levels: 0.3 mg kg^−1 i.v., 10 minutes after TF 8 mg kg^−1
plasma fibrinogen = experiment: Tissue factor-induced hypercoagulability in rats: fibrinogen levels; type: in vivo; conditions: rat
platelet count = experiment: Tissue factor-induced hypercoagulability in rats: platelet count; type: in vivo; conditions: rat
[6] = tested on: activated partial thromboplastin time; experiment: Activated partial thromboplastin time; type: in vivo; conditions: rat, 15 minutes after drug, 10 minutes after TF
In short: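 Male Wistar rats (227–273 g) were fasted overnight and anaesthetised with i.p. pentobarbital-Na (80–100 mg kg−1). Test compound in 0.9% NaCl (0.001–0.3 mg kg−1) or vehicle (1 mL kg−1) was given i.v., then 5 min later recombinant TF (8 mg kg−1) or vehicle (sham) was given as a slow i.v. bolus. Citrated aortic blood was drawn 10 min after TF. APTT was measured on PPP by ball coagulometer, as fold over baseline; n = 10.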

[7] = Plasma concentrations of rivaroxaban and melagatran in rats; type: in vivo; conditions: rat, 15 minutes after drug, 10 minutes after TF
thrombin bound to TM = conditions: cited from earlier work
[8] = tested on: mortality of treated animals; conditions: TF-induced hypercoagulation; cited from earlier work
prothrombin time = experiment: Prothrombin time; type: in vivo; conditions: rat; for PT prolongation: 15 minutes after drug, 10 minutes after TF
In short: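 Rats (male Wistar, 227–273 g) were fasted overnight and anaesthetised with i.p. pentobarbital-Na (80–100 mg kg−1). Test compound in PEG:H2O:glycerol (996:100:60 g), 0.001–0.3 mg kg−1, or vehicle (1 mL kg−1) was given i.v. After 5 min, TF (8 mg kg−1) or vehicle (sham) was given as a slow i.v. bolus. Citrated aortic blood was taken 10 min later. PT on PPP by ball coagulometer, expressed as fold over baseline; n = 10.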

[9] = melagatran at 119–474 nmol L^−1
[10] = read-out: Cmax IC50, peak thrombin generation, +TM (rhs-TM 10 nmol L^−1)
[11] = read-out: Cmax IC50, peak thrombin generation, −TM (absence of rhs-TM)
[12] = read-out: ETP IC50, endogenous thrombin potential, +TM (rhs-TM 10 nmol L^−1)
[13] = read-out: ETP IC50, endogenous thrombin potential, −TM (absence of rhs-TM)
[14] = presence of rhs-TM 10 nmol L^−1
[15] = whole dose range tested (0.001–0.3 mg kg^−1 i.v.)

SMILES	maximal increase in Cmax over baseline [1] [%]	maximal increase in ETP over baseline [1] [%]	IC50 [1, 10] [nM]	IC50 [1, 11] [nM]	IC50 [1, 12] [nM]	IC50 [1, 13] [nM]	increase in ETP or Cmax [2]	F1+2 increase [3, 14]	IC50 ([3]; absence of rhs-TM) [nM]	generation of F1+2 [4]	effect on TF-induced increase in TAT levels [5]	increase in the affinity of the thrombin inhibitor for the thrombin bound to TM (thrombin bound to TM)	also measured
N=C(N)c1ccc(CNC(=O)[C@@H]2CCN2C(=O)[C@H](NCC(=O)O)C2CCCCC2)cc1 [Melagatran]	8	6	> 950	940 ± 79	> 950	732 ± 43	No increase	1.8–2.0 fold	368 ± 40	concentration-dependently inhibited	reduced	twofold increase	Cmax increase vs. control [1, 9]: 2.2–2.7 fold; ETP increase vs. control [1, 9]: 1.9–2.2 fold; TAT increase vs. TF control ([5]; 0.01 mg kg^−1 i.v., P < 0.01): 1.6 fold; fibrinogen levels (plasma fibrinogen; 0.03 mg kg^−1 i.v., TF control 2.34 ± 0.08 g L^−1, P < 0.001): 1.41 ± 0.20 g/L; platelet count (platelet count; 0.01 mg kg^−1 i.v., TF control 644 × 10^3 μL^−1): 559000 µL⁻¹; APTT prolongation ([6]; 0.001 mg kg^−1 i.v.): 1.26 ± 0.05 x-fold over baseline; APTT prolongation ([6]; 0.003 mg kg^−1 i.v.): 1.34 ± 0.05 x-fold over baseline; APTT prolongation ([6]; 0.01 mg kg^−1 i.v.): 1.68 ± 0.03 x-fold over baseline; APTT prolongation ([6]; 0.03 mg kg^−1 i.v.): 2.17 ± 0.23 x-fold over baseline; APTT prolongation ([6]; 0.1 mg kg^−1 i.v.): 2.08 ± 0.18 x-fold over baseline; APTT prolongation ([6]; 0.3 mg kg^−1 i.v.): 3.11 ± 0.27 x-fold over baseline; Plasma concentration ([7]; 0.01 mg kg^−1 i.v.): 19.2 ± 0.9 ng/mL; Plasma concentration ([7]; 0.3 mg kg^−1 i.v.): 524.7 ± 26.1 ng/mL
[H]/N=C(/N)c1ccc(NCc2nc3cc(C(=O)N(CCC(=O)O)c4ccccn4)ccc3n2C)cc1 [Dabigatran]	11	5	> 1090	976 ± 71	> 1090	722 ± 44	No increase	1.6–1.9 fold	387 ± 63	concentration-dependently inhibited			Cmax increase vs. control ([1]; dabigatran at 68–545 nmol L^−1): 2.0–3.3 fold; ETP increase vs. control ([1]; dabigatran at 136–545 nmol L^−1): 2.2–2.6 fold
N=C(N)NCCCNC(=O)[C@@H]1CCCCN1C(=O)[C@@H](CC1CCCCC1)NCC(=O)O [inogatran]												twofold increase	
CCOC(=O)CN[C@@H](C(=O)N1CC[C@H]1C(=O)NCc1ccc(/C(N)=N\O)cc1)C1CCCCC1 [ximelagatran]													mortality rate, dose-dependent [8]: up to 67%; mortality rate, time-dependent [8]: ≤ 88%
O=C(NC[C@H]1CN(c2ccc(N3CCOCC3=O)cc2)C(=O)O1)c1ccc(Cl)s1 [Rivaroxaban]			44 ± 6	66 ± 5	57 ± 8	697 ± 106			12 ± 7	concentration-dependently inhibited	complete inhibition		IC50 [3, 14]: 14 ± 7 nM; fibrinogen concentration (plasma fibrinogen; [15]): not affected; platelet count (platelet count; [15]): not affected; PT prolongation (prothrombin time; 0.001 mg kg^−1 i.v.): 1.00 ± 0.04 x-fold over baseline; PT prolongation (prothrombin time; 0.003 mg kg^−1 i.v.): 1.02 ± 0.02 x-fold over baseline; PT prolongation (prothrombin time; 0.01 mg kg^−1 i.v.): 0.96 ± 0.02 x-fold over baseline; PT prolongation (prothrombin time; 0.03 mg kg^−1 i.v.): 1.03 ± 0.02 x-fold over baseline; PT prolongation (prothrombin time; 0.1 mg kg^−1 i.v.): 1.26 ± 0.06 x-fold over baseline; PT prolongation (prothrombin time; 0.3 mg kg^−1 i.v.): 1.92 ± 0.05 x-fold over baseline; prolongation of PT over the dose range (prothrombin time; dose range 0.001–0.3 mg kg^−1 i.v.): 1.0–1.9 fold over baseline
